Measured values collected from several papers.
Each line is one published result; the experiments were not run side by side.

CCc1ccc(Cc2cc([C@@H]3O[C@H](CO)[C@@H](O)[C@H](O)[C@H]3O)cc3c2CCC3)cc1 — bioavailability (male C57BL/6 mouse, plasma; oral, 1 mg/kg): 89%
CC[C@H](C)[C@@H]1NC(=O)[C@@](C)(NC(=O)[C@H](CCCNC(=N)N)NC(=O)[C@H](CC(C)C)NC(=O)[C@@H](NC(=O)[C@H](CCC(N)=O)NC(=O)[C@H](CC(C)C)NC(C)=O)[C@@H](C)O)CCCC=CCCC[C@@](C)(C(=O)N[C@@H](CC(C)C)C(=O)N[C@@H](Cc2ccc3ccccc3c2)C(N)=O)NC(=O)[C@H](CCCNC(=N)N)NC(=O)[C@H](CCC(N)=O)NC1=O — AUC(0-t) (male BALB/c mouse, plasma; intravenous, 10 mg/kg): 233 µg·h/mL
O=C(N1CCC(CNS(=O)(=O)c2ccc(Cl)cc2)CC1)n1cncn1 — half-life (chemical stability, HPLC; aqueous buffer; 167 µM, pH 7.4): 0.993 h
N[C@@H](CSSC[C@H](N)C(=O)O)C(=O)O — bioavailability (Kunming mouse, plasma; oral, 100 mg/kg): 25.6%
Cc1cccc(C(=O)n2nc(Cl)c(=O)c3ccccc32)c1 — half-life (chemical stability; aqueous buffer; pH 7.3): 0.642 h
C[C@]1(c2nc3c(C(N)=O)cccc3[nH]2)CCCN1 — Vd/F (male rhesus monkey, plasma; oral, 5 mg/kg, single dose): 38 L/kg
O=C(ON1C(=O)CCC1=O)N1CCC(CNS(=O)(=O)c2ccc(Cl)cc2)CC1 — half-life (chemical stability, HPLC; aqueous buffer; 167 µM, pH 7.4): 1.21 h
Cc1cccc(C(=O)n2ncc(=O)c3ccccc32)c1 — half-life (chemical stability; aqueous buffer; pH 7.3): 1.9 h
